Here are results for 11 compounds from PMC7433031 (European journal of medicinal chemistry, 2020).

For assay [1], the system named is MOLT-4 T-ALL cells. Kind of assay: MOLT-4 cell viability assay. Format: cell-based, human.
Assay [2] relates to RS4;11 B-cell ALL cell line. Kind of assay: RS4. Format: cell-based. The conditions noted are these: Homo sapiens, RS4-11, 48 h, read-out: IC50 48 h treatment RS4;11. In short, it runs like this:
(§1)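 NCI-H146 small-cell lung cancer and RS4;11 B-ALL cells maintained in RPMI 1640 plus 10% FBS and 1% penicillin-streptomycin. Cells seeded at 5×10⁴ to 1×10⁵ per well and treated with test compound for 48 h. Viability measured by tetrazolium-based MTS assay, with IC50 calculated from the viability data.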

Assay [3] relates to H146 small cell lung cancer cell line. The assay can be described thus: H146 cell viability assay. The format is cell-based. The conditions noted are these: Homo sapiens, NCI-H146, 48 h, read-out: IC50 48 h treatment H146. The gist of the method:
as §1

In assay [4] the test system is human platelets. Kind of assay: Human platelet viability assay. The format is cell-based. Conditions: for pIC50: Homo sapiens, Platelet, 48 h, read-out: IC50 48 h treatment Platelets. In short, it runs like this:
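Platelets were separated from purchased platelet-rich plasma in acid citrate buffer with 1 μM PGE1 and 0.2 units/mL apyrase (final). Cells were centrifuged and adjusted to 2 × 10⁸/mL in HEPES Tyrode's buffer with 10% FBS, 1 μM PGE1 and 0.2 units/mL apyrase. They were treated for 48 h, with or without a 10 μM pomalidomide block, and read by MTS. IC50 values were curve-fitted. The ratio divides platelet IC50 by 48 h MOLT-4 MTS IC50.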

Assay [5] deals with BCL-XL (Homo sapiens, UniProt Q07817). Kind of assay: Western blot of BCL-XL protein levels in MOLT-4 cells. Format: cell-based. The conditions noted are these: 16 h; for BCL-XL degradation in MOLT-4 cells at 100 nM: Western blot (Figure 3). The gist of the method: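 MOLT-4 cells were treated for 16 h with test compound (100 nM for VHL-based, 50 nM for CRBN-based, or a concentration series for DC50). Other runs used 100 nM over a time course, or 16 h exposure followed by washout into drug-free medium. Some cells were pretreated 2 h with 10 μM pomalidomide or 1 μM MG-132. Immunoblot bands were normalized to β-actin and expressed as % remaining versus vehicle.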
Sequence of BCL-XL (Q07817 whole entry): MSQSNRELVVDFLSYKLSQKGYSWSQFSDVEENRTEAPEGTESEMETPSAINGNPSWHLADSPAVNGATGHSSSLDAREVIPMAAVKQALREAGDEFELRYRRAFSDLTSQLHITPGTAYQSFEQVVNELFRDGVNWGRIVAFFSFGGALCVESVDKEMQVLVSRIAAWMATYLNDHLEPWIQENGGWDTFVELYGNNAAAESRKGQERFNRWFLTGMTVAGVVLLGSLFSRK
(A western blot detects proteins with antibodies after separation by electrophoresis.)

Assay [6] relates to CLL patients. Conditions: cited from earlier work.
The mark [7] stands for this setting: Homo sapiens, MOLT-4, 48 h, read-out: IC50 48 h treatment MOLT-4.
The mark [8] stands for this setting: Homo sapiens, MOLT-4, 48 h, read-out: IC50, reduction of MOLT-4 cell viability.
Setting [9] is: read-out: IC50, reduction of MOLT-4 cell viability, MOLT-4 cells, 48 h treatment, means of at least three independent experiments (Tables 1-4).

pIC50: −log10 of the molar value. Like-named read-outs stand apart in the source and are kept apart here.

By pIC50 is commonly meant the IC50 on a negative log10 scale, so that one unit is a factor of ten. Regarding `CN(CCCCCCCn1cc(COCCOCCNc2cccc3c2C(=O)N(C2CCC(=O)NC2=O)C3=O)nn1)CC[C@H](CSc1ccccc1)Nc1ccc(S(=O)(=O)NC(=O)c2ccc(N3CCN(CC4=C(c5ccc(Cl)cc5)CCC(C)(C)C4)CC3)cc2)cc1S(=O)(=O)C(F)(F)F` (stereo partly drawn) [Compound 15a, 4-(4-((4’-Chloro-4,4-dimethyl-3,4,5,6-tetrahydro-[1,1’-biphenyl]-2-yl)methyl)piperazin-1-yl)-N-((4-(((2R)-4-((7-(4-((2-(2-((2-(2,6-dioxopiperidin-3-yl)-1,3-dioxoisoindolin-4-yl)amino)ethoxy)ethoxy)methyl)-1H-1,2,3-triazol-1-yl)heptyl)(methyl)amino)-1-(phenylthio)butan-2-yl)amino)-3-((trifluoromethyl)sulfonyl)phenyl)sulfonyl)benzamide], the pIC50 in assay [1] (setting [7]) was 7.53; in assay [1] (setting [8]), 7.53; in assay [2], 7.21; in assay [3] it was 7.21; in assay [4], 5.20. The “BCL-XL degradation in MOLT-4 cells at 50 nM” value in assay [5] (50 nM, Western blot (Figure 4)) is “better BCL-XL degraders than their amide analogs”.
In the case of `CC1(C)CCC(c2ccc(Cl)cc2)=C(CN2CCN(c3ccc(C(=O)NS(=O)(=O)c4ccc(N[C@H](CCN5CCN(CCOCCOCCOCCNc6cccc7c6C(=O)N(C6CCC(=O)NC6=O)C7=O)CC5)CSc5ccccc5)c(S(=O)(=O)C(F)(F)F)c4)cc3)CC2)C1` (stereo partly drawn) [Compound 12c, 4-(4-((4’-Chloro-4,4-dimethyl-3,4,5,6-tetrahydro-[1,1’-biphenyl]-2-yl)methyl)piperazin-1-yl)-N-((4-(((2R)-4-(4-(2-(2-(2-(2-((2-(2,6-dioxopiperidin-3-yl)-1,3-dioxoisoindolin-4-yl)amino)ethoxy)ethoxy)ethoxy)ethyl)piperazin-1-yl)-1-(phenylthio)butan-2-yl)amino)-3-((trifluoromethyl)sulfonyl)phenyl)sulfonyl)benzamide], the pIC50 in assay [1] (setting [7]) is 7.76; in assay [1] (setting [8]), 7.76; in assay [2] it was 7.41; in assay [3], 7.61; in assay [4], 5.81.
Regarding “(2S,4R)-1-((S)-2-(2-(2-(4-((R)-3-((4-(N-(4-(4-((4’-Chloro-4,4-dimethyl-3,4,5,6-tetrahydro-[1,1’-biphenyl]-2-yl)methyl)piperazin-1-yl)benzoyl)sulfamoyl)-2-((trifluoromethyl)sulfonyl)phenyl)amino)-4-(phenylthio)butyl)piperazin-1-yl)ethoxy)acetamido)-3,3-dimethylbutanoyl)-4-hydroxy-N-((S)-1-(4-(4-methylthiazol-5-yl)phenyl)ethyl)pyrrolidine-2-carboxamide [Compound 4a]”, in assay [1] (setting [9]), the pIC50 is 6.82.
On to `Cc1ncsc1-c1ccc([C@H](C)NC(=O)[C@@H]2C[C@@H](O)CN2C(=O)[C@@H](NC(=O)CCCCCC(=O)N(C)CC[C@H](CSc2ccccc2)Nc2ccc(S(=O)(=O)NC(=O)c3ccc(N4CCN(CC5=C(c6ccc(Cl)cc6)CCC(C)(C)C5)CC4)cc3)cc2S(=O)(=O)C(F)(F)F)C(C)(C)C)cc1` [Compound 5, N^1-((R)-3-((4-(N-(4-(4-((4’-Chloro-4,4-dimethyl-3,4,5,6-tetrahydro-[1,1’-biphenyl]-2-yl)methyl)piperazin-1-yl)benzoyl)sulfamoyl)-2-((trifluoromethyl)sulfonyl)phenyl)amino)-4-(phenylthio)butyl)-N^7-((S)-1-((2S,4R)-4-hydroxy-2-(((S)-1-(4-(4-methylthiazol-5-yl)phenyl)ethyl)carbamoyl)pyrrolidin-1-yl)-3,3-dimethyl-1-oxobutan-2-yl)-N^1-methylheptanediamide], for which the “BCL-XL degradation in MOLT-4 cells at 100 nM” value (“BCL-XL degradation … at 100 nM” for short) in assay [5] was “weak BCL-XL degradation”.
Turning to “navitoclax [ABT-263, reference compound]”, the “selectivity for MOLT-4 cells over human platelets” value in assay [4] (MOLT-4 versus human platelets) was “no selectivity”. Further, the “IC50 ratio between human platelets and MOLT-4 cells” value in assay [4] (platelets IC50 / MOLT-4 IC50, 48 h) is listed as 1.1.
For `CC1(C)CCC(CN2CCN(c3ccc(C(=O)NS(=O)(=O)c4ccc(NCC5CCOCC5)c([N+](=O)[O-])c4)c(Oc4cnc5[nH]ccc5c4)c3)CC2)=C(c2ccc(Cl)cc2)C1` [venetoclax], in assay [6], the complete remission rate is given as 20% and the overall response rate is 71–79%.
As for `CC1(C)CCC(c2ccc(Cl)cc2)=C(CN2CCN(c3ccc(C(=O)NS(=O)(=O)c4ccc(N[C@H](CCN5CCN(C(=S)NCCOCCOCCNc6cccc7c6C(=O)N([C@@H]6CCC(=O)NC6=O)C7=O)CC5)CSc5ccccc5)c(S(=O)(=O)C(F)(F)F)c4)cc3)CC2)C1` (racemic) [Compound 11b, 4-(4-((2-(4-Chlorophenyl)-5,5-dimethylcyclohex-1-enyl)methyl)piperazin-1-yl)-N-(4-((2R)-4-(4-(2-(2-(2-(2-(2,6-dioxopiperidin-3-yl)-1,3-dioxoisoindolin-4-ylamino)ethoxy)ethoxy)ethylcarbamothioyl)piperazin-1-yl)-1-(phenylthio)butan-2-ylamino)-3-(trifluoromethylsulfonyl)phenylsulfonyl)benzamide], the “fold decrease in potency compared to 11a” value in assay [1] (MOLT-4, versus 11a) is on record as ~ 6 fold.
Turning to `CN(CCCNc1cccc2c1C(=O)N(C1CCC(=O)NC1=O)C2=O)CC[C@H](CSc1ccccc1)Nc1ccc(S(=O)(=O)NC(=O)c2ccc(N3CCN(CC4=C(c5ccc(Cl)cc5)CCC(C)(C)C4)CC3)cc2)cc1S(=O)(=O)C(F)(F)F` (stereo partly drawn) [Compound 16a, 4-(4-((4’-Chloro-4,4-dimethyl-3,4,5,6-tetrahydro-[1,1’-biphenyl]-2-yl)methyl)piperazin-1-yl)-N-((4-(((2R)-4-((3-((2-(2,6-dioxopiperidin-3-yl)-1,3-dioxoisoindolin-4-yl)amino)propyl)(methyl)amino)-1-(phenylthio)butan-2-yl)amino)-3-((trifluoromethyl)sulfonyl)phenyl)sulfonyl)benzamide], the pIC50 in assay [1] (setting [7]) is 7.49; in assay [1] (setting [8]), 7.49; in assay [2], 6.89; in assay [3], 7.15; in assay [4], 5.48.
`Cc1ncsc1-c1ccc([C@H](C)NC(=O)[C@@H]2C[C@@H](O)CN2C(=O)[C@@H](NC(=O)CCCCCCN(C)CC[C@H](CSc2ccccc2)Nc2ccc(S(=O)(=O)NC(=O)c3ccc(N4CCN(CC5=C(c6ccc(Cl)cc6)CCC(C)(C)C5)CC4)cc3)cc2S(=O)(=O)C(F)(F)F)C(C)(C)C)cc1` [Compound 6c, (2S,4R)-1-((S)-2-(7-(((R)-3-((4-(N-(4-(4-((4’-Chloro-4,4-dimethyl-3,4,5,6-tetrahydro-[1,1’-biphenyl]-2-yl)methyl)piperazin-1-yl)benzoyl)sulfamoyl)-2-((trifluoromethyl)sulfonyl)phenyl)amino)-4-(phenylthio)butyl)(methyl)amino)heptanamido)-3,3-dimethylbutanoyl)-4-hydroxy-N-((S)-1-(4-(4-methylthiazol-5-yl)phenyl)ethyl)pyrrolidine-2-carboxamide]: the “BCL-XL degradation … at 100 nM” value in assay [5] is listed as “the most potent degrader among its analogs”.
For “(2S,4R)-1-((S)-2-(2-(2-(2-(4-((R)-3-((4-(N-(4-(4-((4’-Chloro-4,4-dimethyl-3,4,5,6-tetrahydro-[1,1’-biphenyl]-2-yl)methyl)piperazin-1-yl)benzoyl)sulfamoyl)-2-((trifluoromethyl)sulfonyl)phenyl)amino)-4-(phenylthio)butyl)piperazin-1-yl)ethoxy)ethoxy)acetamido)-3,3-dimethylbutanoyl)-4-hydroxy-N-((S)-1-(4-(4-methylthiazol-5-yl)phenyl)ethyl)pyrrolidine-2-carboxamide [Compound 4b]”, the “times less potent than 4a in reducing MOLT-4 cell viability” value in assay [1] (MOLT-4, versus 4a) was ~ 6 times. In addition, in assay [1] (setting [9]), the pIC50 is 6.04. For the same compound, the “BCL-XL degradation … at 100 nM” value in assay [5] is “slightly more potent in inducing BCL-XL degradation than 4a”.
Consider `Cc1ncsc1-c1ccc([C@H](C)NC(=O)[C@@H]2C[C@@H](O)CN2C(=O)[C@@H](NC(=O)CCOCCC(=O)N2CCN(CC[C@H](CSc3ccccc3)Nc3ccc(S(=O)(=O)NC(=O)c4ccc(N5CCN(CC6=C(c7ccc(Cl)cc7)CCC(C)(C)C6)CC5)cc4)cc3S(=O)(=O)C(F)(F)F)CC2)C(C)(C)C)cc1` [Compound 3a, (2S,4R)-1-((S)-2-(3-(3-(4-((R)-3-((4-(N-(4-(4-((4’-Chloro-4,4-dimethyl-3,4,5,6-tetrahydro-[1,1’-biphenyl]-2-yl)methyl)piperazin-1-yl)benzoyl)sulfamoyl)-2-((trifluoromethyl)sulfonyl)phenyl)amino)-4-(phenylthio)butyl)piperazin-1-yl)-3-oxopropoxy)propanamido)-3,3-dimethylbutanoyl)-4-hydroxy-N-((S)-1-(4-(4-methylthiazol-5-yl)phenyl)ethyl)pyrrolidine-2-carboxamide], for which the “times less potent than 1e in MOLT-4 cell viability” value in assay [1] (MOLT-4, versus 1e) is ~ 4 times.
